The values that follow come from BindingDB's records for doi:10.1021/jm9802620 (University of Washington, 1998).

In general, IC50 refers to the concentration at which inhibition is half-maximal. A lower IC50 goes with greater potency.

The target in assay [1] is Glyceraldehyde-3-phosphate dehydrogenase (GAPDH). Kind of assay: Inhibitory activity measured for Glyceraldehyde-3-phosphate dehydrogenase (GAPDH) in Leishmania. mexicana. The essentials: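 Recombinant glycosomal GAPDH of L. mexicana, T. cruzi or T. brucei; human enzyme from erythrocytes. NADH formation followed at 340 nm, 21 °C, in 0.1 M triethanolamine-HCl pH 7.6 with DTT, NaN3, MgSO4, EDTA, 10 mM K2HPO4, 0.8 mM glyceraldehyde-3-phosphate, 0.19 mM NAD+, 5% DMSO. Reaction started with enzyme. IC50 from 0–1 min initial rates at ≥5 inhibitor levels versus DMSO control.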

Assay [2] shares this target. The assay is described as follows: Inhibitory activity was measured for Glyceraldehyde-3-phosphate dehydrogenase (GAPDH) in Leishmania. mexicana.

`Nc1ccc(CNc2ncnc3c2ncn3C2O[C@H](CO)[C@@H](O)[C@H]2O)cc1` (stereo not given in full) registered an IC50 in assay [1] of 3.1 mM.

On to `Cc1cccc(CNc2ncnc3c2ncn3C2O[C@H](CO)[C@@H](O)[C@H]2O)c1` (stereo not given in full), for which the half-inhibitory concentration (IC50) in assay [1] was found to be 0.7 mM. Against the preceding compound, the IC50 is about 4.4-fold lower.

`CC(C)=CCNc1ncnc2c1ncn2C1O[C@H](CO)[C@@H](O)[C@H]1O` (stereo not given in full) displayed a half-maximal inhibitory concentration (IC50) in assay [1] greater than 5 mM.

As to `CC(C)CCNc1ncnc2c1ncn2C1O[C@H](CO)[C@@H](O)[C@H]1O` (stereo not given in full), in assay [2], the IC50 is 3.7 mM.

Regarding `OC[C@H]1OC(n2cnc3c(N[C@@H]4CCCc5ccccc54)ncnc32)[C@H](O)[C@@H]1O` (stereo not given in full), the half-inhibitory concentration (IC50) in assay [1] stood at 0.36 mM.
